Compound activity: PubChem BioAssay, several laboratories
Compounds with a hit are over-represented: about 4.8% of the library has one in this group of screens.
Jurkat NFkB inh – inhibitors of the PMA/ionomycin-induced NF-kB reporter in Jurkat cells. actives 0.53% (n = 330,000). inhibition, % at 4 µM. AID 435003. PMA/ionomycin-induced NF-kB luciferase reporter, luminescence; in the data active = inhibition above about 50%
T cruzi inh – blocks replication of Trypanosoma cruzi; T. cruzi beta-gal in NIH3T3, luminescence, 90 h; inhibition, % (no concentration beside the values); actives 1.4% (n = 300,000);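 active = mean inhibition across valid replicates above about 55%, limit read from the data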;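 also: signal also drops with host cell toxicity which is not excluded here; 0% = plate median of DMSO wells and 100% = zero luminescence signal; higher percent means less beta-gal luminescence so fewer parasites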
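System: NIH/3T3 fibroblasts plus reporter T. cruzi. Medium: DMEM plus 2% FBS. Probe or stimulus: 5000 reporter trypomastigotes per well. Compound: single 50 nL compound addition per well in DMSO. Incubation: co-culture of at least 90 h after 3 h attachment. Detection: GalScreen β-gal luminescence, detergent lysis, 60 min. Evaluation: parasite load inhibition, %.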
HSF1 inh – HSF1 inhibition; activity change, negative = inhibition, % at 7.5 µM (by protocol); actives 0.77% (n = 300,000); NIH3T3-HGL HSE-luciferase, MG132-induced, luminescence 8 h; active compounds read low; AID 2098;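 active = more than half of replicate wells show activity change below -50%, luminescence cut by over half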;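 also: luciferase reports HSF-1 transcriptional activity via heat shock element; 0% = median of DMSO wells and -100% = zero luminescence signal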
GPR7 antag – blocks human GPR7 receptor signaling; P48145; GPR7-expressing cells, fluorescence antagonist assay; inhibition, % at 4.4 µM; actives 1.1% (n = 290,000); in the data active = inhibition above about 16%, passing the limit was not always enough;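 also: cells stimulated with the agonist NPW; 0% = agonist with vehicle and 100% = vehicle without agonist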
Target sequence (P48145 whole entry, looked up): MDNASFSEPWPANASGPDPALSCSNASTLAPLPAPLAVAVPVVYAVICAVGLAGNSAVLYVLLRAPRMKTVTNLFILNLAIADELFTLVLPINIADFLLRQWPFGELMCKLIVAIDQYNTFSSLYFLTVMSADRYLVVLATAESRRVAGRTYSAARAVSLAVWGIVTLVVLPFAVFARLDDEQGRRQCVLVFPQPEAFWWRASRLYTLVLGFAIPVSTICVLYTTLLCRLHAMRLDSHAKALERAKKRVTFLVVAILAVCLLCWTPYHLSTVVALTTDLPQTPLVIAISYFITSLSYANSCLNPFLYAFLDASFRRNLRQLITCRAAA
697 NFkB inh – inhibitors of the PMA/ionomycin-induced NF-kB reporter in 697 B cells | 697 B-cell NF-kB luciferase reporter, 16 h | actives 0.33% (n = 330,000) | AID 435022 | inhibition, % at 4 µM; in the data active = inhibition above about 35%
HSF1 activator – increases HSF-1 driven luciferase reporter signal; actives 1.7% (n = 300,000); activation, % at 9 µM; NIH3T3-HGL HSF-1 luciferase reporter, MG132, 8 h; 100% = twice DMSO control signal;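 active = mean replicate activation of at least 50% with a set share of replicates each reaching 50%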;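 also: 0% = median of the neutral control wells and 100% = twice that signal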
GPR7 antag conf – human GPR7 antagonism, confirmation assay; shares compounds with GPR7 antag; inhibition, % at 4.4 µM; GPR7-expressing cells, calcium fluorescence antagonist mode; actives 52% (n = 2,400); in the data active = inhibition above about 24%;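 also: stimulated with the GPR7 agonist NPW; 0% = agonist plus vehicle and 100% = vehicle alone without agonist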
MCHR1 antag – counter-screen for GPR7 antagonists: antagonists of human MCHR1. AID 2148. actives 62% (n = 2,400). MCHR1-expressing cells, fluorescence antagonist assay. shares compounds with GPR7 antag. inhibition, % at 4.4 µM; in the data active = inhibition above about 22%;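 also: 0% = vehicle with agonist and 100% = vehicle without agonist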
Starred values were filed as active, the others as inactive; ? = inconclusive; . = no result shown.

SMILES | Jurkat NFkB inh | T cruzi inh | HSF1 inh | GPR7 antag | 697 NFkB inh | HSF1 activator | GPR7 antag conf | MCHR1 antag
Cc1ccc(OCC(=O)Nc2ccc(N3CCN(S(C)(=O)=O)CC3)cc2)c(C)c1 | 12 | -7 | 12 | -1 | 5 | 16 | . | .
O=C(N/N=C/c1ccc(O)c(O)c1)c1cccc(S(=O)(=O)N2CCCCC2)c1 | -5 | -17 | -4 | -1 | -28 | 0 | . | .
COc1cccc(CNC(=O)CN2C(=O)COc3ccc(S(=O)(=O)N4CCOCC4)cc32)c1 | 5 | -1 | -3 | 32* | 3 | 3 | -9 | 3
COc1ccc(CNCC(O)(c2ccc(Cl)cc2)c2ccc(Cl)cc2)cc1 | -1 | 49 | -2 | 31* | -6 | 21 | 39* | 56*
O=C(Nc1ccccc1Sc1ccccc1)c1ccc(F)cc1 | -2 | -7 | 2 | -14 | -8 | 24 | . | .
Cc1ccc(N(C(=O)c2csnn2)C(C(=O)NC(C)(C)C)c2ccncc2)cc1 (stereo not drawn) | -4 | -21 | 14 | 18 | 14 | 22 | . | .
COC(=O)C1=NN(C(=O)c2ccccc2)C(C)(O)C1 (stereo not drawn) | -2 | -28 | -6 | -6 | 12 | 4 | . | .
O[C@H]1COC2C1OC[C@@H]2O (stereo partly drawn) | -5 | -11 | -4 | -6 | -2 | -4 | . | .
Cc1nn2c(NCCCN(C)C)c3c(nc2c1-c1ccccc1)CCCC3 | 31 | 49 | 4 | 30* | -11 | 0 | 18 | 23*
O=C(Nc1ccc(F)cc1F)c1ccc(S(=O)(=O)NCc2ccco2)cc1 | 3 | . | . | . | 12 | . | . | .
CC(=O)c1cccc(NC(=S)NC(=O)Cc2ccc(Cl)cc2)c1 | -2 | -8 | -4 | 36* | 4 | -4 | 55* | 35*
OC(CNCc1ccc(F)cc1)(c1ccc(F)cc1)c1ccc(F)cc1 | -9 | 13 | 11 | 34* | 6 | ? | 29* | 30*
CCOC(=O)CS(=O)(=O)c1ccccc1 | 3 | -2 | -4 | -13 | -2 | -2 | . | .
CC1CCC(C(C)C)C(OCC(O)CN2CCCC(C)C2)C1 (stereo not drawn) | -7 | 30 | 3 | 32* | -6 | 13 | 39* | 25*
O=C(N/N=C/c1cc(Br)ccc1O)Nc1ccccc1 | 30 | 7 | -6 | -6 | -39 | -6 | . | .
Cc1cc(-c2ccc(C)c(S(=O)(=O)N3CCN(c4ccccn4)CC3)c2)on1 | 22 | 25 | 2 | 28* | -16 | 8 | 32* | 62*
CN1CCN(C(=O)/C(=C/c2cn(S(=O)(=O)N(C)C)c3ccccc23)NC(=O)c2ccccc2F)CC1 | -3 | -16 | -3 | -3 | 9 | -3 | . | .
C=CCOc1ccc(/C=N/NC(=O)C(=O)Nc2ccccn2)cc1OC | -1 | -8 | -4 | 3 | 11 | -3 | . | .
CCCc1cc(C(=O)Nc2cccc(Cl)c2C)no1 | -56 | 3 | 8 | -4 | -2 | 13 | . | .
CCOc1ccc(N/C(=N/c2nc(C)cc(C)n2)NC(=O)CC)cc1 | -3 | -9 | 3 | 21* | 10 | 5 | 1 | 8
COc1ccc(N=C/C=C2\C=C(c3ccccc3)OC(C)(C)O2)cc1 | 9 | 47 | -15 | 29* | 17 | -19 | -10 | 5
COc1ccc(-c2cc(C)no2)cc1S(=O)(=O)Nc1cccc(CN2CCCC2)c1 | -6 | 18 | -1 | 2 | -19 | 6 | . | .
Cc1ccc(S(=O)(=O)N(C)C)cc1NC(=O)c1ccc2ccccc2n1 | -23 | 12 | 14 | -14 | -10 | 33 | . | .
O=C(/C=C/c1ccccc1Cl)NCc1ccccc1 | -8 | 12 | 12 | 1 | -17 | 15 | . | .
Cc1c(C(=O)OCc2ccccc2)nnn1-c1nonc1N | -5 | -13 | 6 | 21* | 23 | -8 | -3 | 6
SMILES | Jurkat NFkB inh | T cruzi inh | HSF1 inh | GPR7 antag | 697 NFkB inh | HSF1 activator | GPR7 antag conf | MCHR1 antag
C=CCN(CC(=O)Nc1c(C)cccc1CC)C(=O)SCCC | 9 | 0 | -7 | 27* | 16 | 7 | 20 | 18
CN(CC(=O)Nc1ccccc1Cl)C(=O)c1cccc(S(=O)(=O)N2CCN(c3ccc(F)cc3)CC2)c1 | 12 | 19 | 2 | 31* | -29 | 8 | 24* | 53*
Cc1ccc(C)c(N/C(N)=N/c2nc(C)cc(C)n2)c1 | 4 | 65* | -1 | 61* | -29 | -5 | 66* | 71*
O=C(Nc1ccc([N+](=O)[O-])cc1)c1ccc(Cn2cc([N+](=O)[O-])cn2)cc1 | 17 | 43 | . | 24* | 23 | . | 66* | 72*
CCSCCOC(=O)C1=C(C)N(C)C(=O)NC1c1cc(OC)ccc1OC (stereo not drawn) | 20 | . | 4 | 23* | -2 | -4 | -5 | 10
Cc1ccc(NC(=O)COC(=O)c2nn(-c3ccc(Cl)cc3)cc2O)cc1 | -11 | . | . | . | 11 | . | . | .
CCCCCNCc1ccc(Cl)cc1 | -2 | 11 | -5 | -6 | 11 | 2 | . | .
c1ccc(-c2ccc(OCCCNC3CCCC3)cc2)cc1 | 18 | 60* | 2 | 21* | -13 | 17 | 23 | 21
O=C(CSc1nc(O)cc(=O)n1C1CCCC1)Nc1cccc(Cl)c1Cl | 1 | -3 | 17 | 28* | 13 | 41 | 15 | 7
COC(=O)[C@@]1(Cc2ccc(F)cc2)[C@H]2c3cc(C(=O)N(C)C)n(Cc4ccccc4)c3C[C@H]2CN1C(=O)c1ccccc1 | 16 | . | . | . | 10 | . | . | 18
COC(=O)C1CC(c2ccc(Cl)cc2)=NO1 (stereo not drawn) | 1 | -15 | -2 | -11 | -21 | 6 | . | .
O=C(c1cccc(C(F)(F)F)c1)C1CCCN(Cc2cccn2-c2ncccn2)C1 (stereo not drawn) | 27 | 23 | -9 | 21* | -19 | -8 | 34* | 35*
Cc1ccccc1C(=O)Nc1c2c(nn1C(C)(C)C)CS(=O)(=O)C2 | 10 | 7 | 2 | 22* | 5 | 5 | 9 | 3
CN(C)CCCNC(=O)c1ccc(-c2nc(-c3ccc(Cl)cc3)cs2)cc1 | -4 | 65* | 7 | 41* | -164 | 8 | 91* | 92*
CN1C(=O)C(CC(=O)Nc2ccc(F)cc2)N(CCCc2ccccc2)C1=S (stereo not drawn) | 8 | 23 | 8 | 26* | -2 | 19 | 24* | 41*
S=C(Nc1ccc(Cl)c(Cl)c1)NC1CCCCC1 | -15 | 36 | 9 | 43* | -9 | 30 | 35* | 48*
COCCOc1ccc(C(F)(F)F)cc1NC(=O)COC(=O)Cc1c[nH]c2ccccc12 | 18 | . | . | . | 14 | . | . | .
